From ChEMBL document CHEMBL1629690, “Development of hexadecyloxypropyl tenofovir (CMX157) for treatment of infection caused by wild-type and nucleoside/nucleotide-resistant HIV” (Antimicrob Agents Chemother, 2010)

Legend:
[1] = test system: Human immunodeficiency virus 1; experiment: Antiviral activity against HIV1 isolate 056 expressing wild type reverse transcriptase gene by phenosense assay; format: functional, organism-based; settings: Human immunodeficiency virus 1, isolate 056
In short: (§1)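 In the PhenoSense recombinant virus assay, virus was tested against increasing drug concentrations. EC50 came from the inhibition curve and was compared with a drug-sensitive reference virus.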

[2] = test system: Human immunodeficiency virus 1; experiment: Antiviral activity against HIV1 isolate 057 expressing wild type reverse transcriptase gene by phenosense assay; format: functional, organism-based; settings: Human immunodeficiency virus 1, isolate 057; in short: as §1
[3] = test system: Human immunodeficiency virus 1; experiment: Antiviral activity against HIV1 isolate 058 harboring reverse transcriptase M41L/D67N/K70R/L210W/T215F/K219Q mutant gene by phenosense assay; format: functional, organism-based; settings: Human immunodeficiency virus 1, isolate 058
In short: (§2)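 Recombinant-virus PhenoSense HIV assay run on a panel of 30 NRTI-resistant HIV-1 mutants and two wild-type viruses. Each virus is tested across increasing drug concentrations to give an inhibition curve and EC50. Fold change is the test recombinant EC50 divided by the EC50 of the drug-sensitive wild-type reference virus.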

[4] = test system: Human immunodeficiency virus 1; experiment: Antiviral activity against HIV1 isolate 060 harboring reverse transcriptase M41L/D67N/K70R/L210W/T215Y/K219E mutant gene by phenosense assay; format: functional, organism-based; settings: Human immunodeficiency virus 1, isolate 060; in short: as §2
[5] = test system: Human immunodeficiency virus 1; experiment: Antiviral activity against HIV1 isolate 063 harboring reverse transcriptase M41L/D67N/K70R/M184V/L210W/T215Y/K219E mutant gene by phenosense assay; format: functional, organism-based; settings: Human immunodeficiency virus 1, isolate 063; in short: as §2
[6] = test system: Human immunodeficiency virus 1; experiment: Antiviral activity against HIV1 isolate 066 harboring reverse transcriptase 184V mutant gene by phenosense assay; format: functional, organism-based; settings: Human immunodeficiency virus 1, isolate 066; in short: as §2
[7] = test system: Human immunodeficiency virus 1; experiment: Antiviral activity against HIV1 isolate 067 harboring reverse transcriptase A62V/D67G/T69SVG/V75I/T215I mutant gene by phenosense assay; format: functional, organism-based; settings: Human immunodeficiency virus 1, isolate 067; in short: as §2
[8] = test system: Human immunodeficiency virus 1; experiment: Antiviral activity against HIV1 isolate 070 harboring reverse transcriptase 65R/S68G mutant gene by phenosense assay; format: functional, organism-based; settings: Human immunodeficiency virus 1, isolate 070; in short: as §2
[9] = test system: Human immunodeficiency virus 1; experiment: Antiviral activity against HIV1 isolate 153 harboring reverse transcriptase L74V mutant gene by phenosense assay; format: functional, organism-based; settings: Human immunodeficiency virus 1, isolate 153; in short: as §2
[10] = test system: Human immunodeficiency virus 1; experiment: Antiviral activity against HIV1 isolate 160 harboring reverse transcriptase S68G/V75(I/T)/F77L/Y115F/F116Y /Q151M mutant gene by phenosense assay; format: functional, organism-based; settings: Human immunodeficiency virus 1, isolate 160; in short: as §2
[11] = test system: Human immunodeficiency virus 1; experiment: Antiviral activity against HIV1 isolate 162 harboring reverse transcriptase A62V/V75I/F77L/Y115F/F116Y/Q151M/M184V mutant gene by phenosense assay; format: functional, organism-based; settings: Human immunodeficiency virus 1, isolate 162; in short: as §2
[12] = test system: Human immunodeficiency virus 1; experiment: Antiviral activity against HIV1 isolate 185 harboring reverse transcriptase T215Y mutant gene by phenosense assay; format: functional, organism-based; settings: Human immunodeficiency virus 1, isolate 185; in short: as §2
[13] = test system: Human immunodeficiency virus 1; experiment: Antiviral activity against HIV1 isolate 192 harboring reverse transcriptase M41L/T215Y mutant gene by phenosense assay; format: functional, organism-based; settings: Human immunodeficiency virus 1, isolate 192; in short: as §2
[14] = test system: Human immunodeficiency virus 1; experiment: Antiviral activity against HIV1 isolate 203 harboring reverse transcriptase M41L/L210W/T215Y/M184V mutant gene by phenosense assay; format: functional, organism-based; settings: Human immunodeficiency virus 1, isolate 203
In short: (§3)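 PhenoSense HIV recombinant virus assay: patient-derived HIV-1 with major NRTI resistance mutations tested against increasing drug concentrations to give inhibition curves. EC50 is the concentration giving 50% inhibition. Fold change is the test recombinant EC50 divided by the EC50 of a drug-sensitive wild-type reference virus. Panel of 30 NRTI-resistant isolates plus two wild-type viruses.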

[15] = test system: Human immunodeficiency virus 1; experiment: Antiviral activity against HIV1 isolate 204 harboring reverse transcriptase M41L/L210W/T215Y/M184V mutant gene by phenosense assay; format: functional, organism-based; settings: Human immunodeficiency virus 1, isolate 204; in short: as §3
[16] = test system: Human immunodeficiency virus 1; experiment: Antiviral activity against HIV1 isolate 206 harboring reverse transcriptase D67N/K70R mutant gene by phenosense assay; format: functional, organism-based; settings: Human immunodeficiency virus 1, isolate 206; in short: as §3
[17] = test system: Human immunodeficiency virus 1; experiment: Antiviral activity against HIV1 isolate 212 harboring reverse transcriptase L210W/T215Y mutant gene by phenosense assay; format: functional, organism-based; settings: Human immunodeficiency virus 1, isolate 212; in short: as §3
[18] = test system: Human immunodeficiency virus 1; experiment: Antiviral activity against HIV1 isolate 215 harboring reverse transcriptase D67N/K70E mutant gene by phenosense assay; format: functional, organism-based; settings: Human immunodeficiency virus 1, isolate 215; in short: as §3
[19] = test system: Human immunodeficiency virus 1; experiment: Antiviral activity against HIV1 isolate 217 harboring reverse transcriptase D67N/K70E/M184V mutant gene by phenosense assay; format: functional, organism-based; settings: Human immunodeficiency virus 1, isolate 217; in short: as §3
[20] = test system: Human immunodeficiency virus 1; experiment: Antiviral activity against HIV1 isolate 063 harboring reverse transcriptase M41L/D67N/K70R/M184V/L210W/T215Y/K219E mutant gene by phenosense assay relative to wild type; format: functional; in short: as §2
[21] = test system: Human immunodeficiency virus 1; experiment: Antiviral activity against HIV1 isolate 066 harboring reverse transcriptase 184V mutant gene by phenosense assay relative to wild type; format: functional; in short: as §2
[22] = test system: Human immunodeficiency virus 1; experiment: Antiviral activity against HIV1 isolate 067 harboring reverse transcriptase A62V/D67G/T69SVG/V75I/T215I mutant gene by phenosense assay relative to wild type; format: functional; in short: as §2
[23] = test system: Human immunodeficiency virus 1; experiment: Antiviral activity against HIV1 isolate 153 harboring reverse transcriptase L74V mutant gene by phenosense assay relative to wild type; format: functional; in short: as §2
[24] = test system: Human immunodeficiency virus 1; experiment: Antiviral activity against HIV1 isolate 162 harboring reverse transcriptase A62V/V75I/F77L/Y115F/F116Y/Q151M/M184V mutant gene by phenosense assay relative to wild type; format: functional; in short: as §2
[25] = test system: Human immunodeficiency virus 1; experiment: Antiviral activity against HIV1 isolate 166 harboring reverse transcriptase L74V mutant gene obtained as site-directed mutant of NL4-3 by phenosense assay relative to wild type; format: functional; in short: as §2
[26] = test system: Human immunodeficiency virus 1; experiment: Antiviral activity against HIV1 isolate 211 harboring reverse transcriptase D67N/K70R/T215F/K219E/M184V mutant gene by phenosense assay relative to wild type; format: functional; in short: as §3

SMILES | EC50 [1] | EC50 [2] | EC50 [3] | EC50 [4] | EC50 [5] | EC50 [6] | EC50 [7] | EC50 [8] | EC50 [9] | EC50 [10] | EC50 [11] | EC50 [12] | EC50 [13] | EC50 [14] | EC50 [15] | EC50 [16] | EC50 [17] | EC50 [18] | EC50 [19] | fold change (FC) [20] | other results
Nc1nc(NC2CC2)c2ncn([C@H]3C=C[C@@H](CO)C3)c2n1 [ABACAVIR] | 1.5 µM | 1.7 µM | 7.9 µM | 11 µM | 14 µM | 4.8 µM | 33 µM | 5.7 µM | 3.4 µM | 34 µM | > 52 µM | 3.7 µM | 3.4 µM | 8.2 µM | 8.9 µM | 2.5 µM | 3.6 µM | 2.4 µM | 5.1 µM | 7.9 | fold change (FC) [21]: 2.7; fold change (FC) [22]: 18; fold change (FC) [23]: 1.9; fold change (FC) [24]: >29; fold change (FC) [25]: 1.9; fold change (FC) [26]: 4.4
O=c1[nH]cnc2c1ncn2[C@H]1CC[C@@H](CO)O1 [DIDANOSINE] | 5.5 µM | 5.6 µM | 8.8 µM | 8.9 µM | 11 µM | 7.6 µM | 22 µM | 9.2 µM | 8.9 µM | 63 µM | 58 µM | 6.3 µM | 6.3 µM | 8.2 µM | 8.6 µM | 6.6 µM | 5.5 µM | 7.7 µM | 7.3 µM | 2.1 | fold change (FC) [21]: 1.4; fold change (FC) [22]: 4; fold change (FC) [23]: 1.6; fold change (FC) [24]: 11; fold change (FC) [25]: 1.5; fold change (FC) [26]: 1.6
Nc1nc(=O)n([C@@H]2CS[C@H](CO)O2)cc1F [EMTRICITABINE] | 0.89 µM | 1.6 µM | 5.7 µM | 11 µM | > 100 µM | > 100 µM | 30 µM | 19 µM | 2.1 µM | 35 µM | > 100 µM | 2.6 µM | 3.1 µM | > 100 µM | > 100 µM | 3.3 µM | 2.6 µM | 3.4 µM | > 100 µM | >88 | fold change (FC) [21]: >88; fold change (FC) [22]: 26; fold change (FC) [23]: 1.9; fold change (FC) [24]: >88; fold change (FC) [25]: 1.5; fold change (FC) [26]: >88
